# Publication PMC3954500 (Journal of Medicinal Chemistry, 2014)
# Tests used:
# hA2AAR = hA2AAR (Homo sapiens, UniProt P29274); assay: Radioligand binding at hA2AAR; details: 4a versus truncated 4′-thioadenosine derivative 2
# hA3AR = target: T1, hA3AR (Homo sapiens, UniProt P0DMS8); assay: cAMP functional assay at the hA3AR expressed in CHO cells; assay type: cell-based; details: for functional behaviour at hA3AR: cAMP assay, CHO cells; for Emax at 10 µM: CHO, read-out: maximal stimulation of cAMP formation / % activation relative to the full agonist 16 (= 100%)
# T1 sequence (P0DMS8 1-318): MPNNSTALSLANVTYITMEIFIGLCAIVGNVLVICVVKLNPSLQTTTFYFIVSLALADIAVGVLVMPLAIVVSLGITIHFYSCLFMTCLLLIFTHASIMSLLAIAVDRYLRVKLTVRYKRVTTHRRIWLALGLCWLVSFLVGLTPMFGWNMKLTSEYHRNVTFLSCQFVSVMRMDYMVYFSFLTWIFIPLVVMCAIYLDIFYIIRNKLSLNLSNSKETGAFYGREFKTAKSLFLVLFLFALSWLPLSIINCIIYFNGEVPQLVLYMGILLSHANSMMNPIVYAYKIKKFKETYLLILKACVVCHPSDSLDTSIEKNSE
# In short: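 Recombinant hA3AR-CHO cells, plated 24 h, washed with DMEM/50 mM HEPES pH 7.4. Treated with agonists and/or test compound plus rolipram (10 μM) and adenosine deaminase (3 units/mL); forskolin (10 μM) added at 45 min, incubation continued 15 min. Lysed with ice-cold 0.1 M HCl. cAMP quantified by PKA competition with [3H]cAMP (2 nM), GF/C filtration, scintillation, against cAMP standard curve. Mean ± SEM.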
# A1, A2A, and A3ARs = details: read-out: EC50 for activation of A1, A2A, and A3ARs; ref [5]; cited from earlier work
# A2BAR = details: read-out: EC50 for activation of A2BAR; ref [5]; cited from earlier work
# Chain of hA2AAR (P29274 whole entry, the tested form may be a part): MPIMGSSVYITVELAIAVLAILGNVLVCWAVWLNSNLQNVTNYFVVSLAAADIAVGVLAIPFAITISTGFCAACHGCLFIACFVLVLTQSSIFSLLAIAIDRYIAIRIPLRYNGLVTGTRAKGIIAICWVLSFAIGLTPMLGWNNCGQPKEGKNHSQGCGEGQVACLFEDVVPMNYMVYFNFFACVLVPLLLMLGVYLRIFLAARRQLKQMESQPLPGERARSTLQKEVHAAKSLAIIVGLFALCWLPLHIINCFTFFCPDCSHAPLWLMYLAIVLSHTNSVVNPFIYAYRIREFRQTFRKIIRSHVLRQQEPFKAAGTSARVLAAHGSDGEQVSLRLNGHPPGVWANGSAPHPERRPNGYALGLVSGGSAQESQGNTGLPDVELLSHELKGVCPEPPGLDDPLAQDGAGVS
SMILES,functional behaviour at hA3AR (hA3AR),Emax at 10 µM (hA3AR),other results
"CCCCC#Cc1nc(N)c2ncn([C@H]3[C@H](O)[C@H](O)[C@@H]4C[C@@H]43)c2n1 [4a, (1R,2R,3S,4R,5S)-4-(6-Amino-2-(hex-1-ynyl)-9H-purin-9-yl)bicyclo[3.1.0]hexane-2,3-diol]",–,–,fold less potent than 2 in binding affinity at the hA2AAR (hA2AAR): 14 fold and ≈ 14 fold
CCCCC#Cc1nc(NC)c2ncn([C@H]3[C@H](O)[C@H](O)[C@@H]4C[C@@H]43)c2n1 [4b],partial agonist,–,–
"CCCCC#Cc1nc(NCC)c2ncn([C@H]3[C@H](O)[C@H](O)[C@@H]4C[C@@H]43)c2n1 [4c, (1R,2R,3S,4R,5S)-4-(6-(ethylamino)-2-(hex-1-ynyl)-9H-purin-9-yl)bicyclo[3.1.0]hexane-2,3-diol]",partial agonists,15.5 ± 6.7%,–
"CCCCC#Cc1nc(NC2CC2)c2ncn([C@H]3[C@H](O)[C@H](O)[C@@H]4C[C@@H]43)c2n1 [4d, (1R,2R,3S,4R,5S)-4-(6-(Cyclopropylamino)-2-(hex-1-ynyl)-9H-purin-9-yl)bicyclo[3.1.0]hexane-2,3-diol]",partial agonists,19.8 ± 4.6%,–
"CCCCC#Cc1nc(NC2CCCC2)c2ncn([C@H]3[C@H](O)[C@H](O)[C@@H]4C[C@@H]43)c2n1 [4e, (1R,2R,3S,4R,5S)-4-(6-(Cyclopentylamino)-2-(hex-1-ynyl)-9H-purin-9-yl)bicyclo[3.1.0]hexane-2,3-diol]",partial agonists,27.1 ± 14.6%,–
"CCCCC#Cc1nc(NCc2cccc(I)c2)c2ncn([C@H]3[C@H](O)[C@H](O)[C@@H]4C[C@@H]43)c2n1 [4f, (1R,2R,3S,4R,5S)-4-(6-(3-Iodobenzylamino)-2-(hex-1-ynyl)-9H-purin-9-yl)bicyclo[3.1.0]hexane-2,3-diol]",antagonists,–,–
"CCCCC#Cc1nc(NCc2cccc(Br)c2)c2ncn([C@H]3[C@H](O)[C@H](O)[C@@H]4C[C@@H]43)c2n1 [4g, (1R,2R,3S,4R,5S)-4-(6-(3-Bromobenzylamino)-2-(hex-1-ynyl)-9H-purin-9-yl)bicyclo[3.1.0]hexane-2,3-diol]",antagonists,–,–
"CCCCC#Cc1nc(NCc2cccc(Cl)c2)c2ncn([C@H]3[C@H](O)[C@H](O)[C@@H]4C[C@@H]43)c2n1 [4h, (1R,2R,3S,4R,5S)-4-(6-(3-Chlorobenzylamino)-2-(hex-1-ynyl)-9H-purin-9-yl)bicyclo[3.1.0] hexane-2,3-diol]",antagonists,–,–
"CCCCC#Cc1nc(NCc2cccc(F)c2)c2ncn([C@H]3[C@H](O)[C@H](O)[C@@H]4C[C@@H]43)c2n1 [4i, (1R,2R,3S,4R,5S)-4-(6-(3-Fluorobenzylamino)-2-(hex-1-ynyl)-9H-purin-9-yl)bicyclo[3.1.0] hexane-2,3-diol]",partial agonists,18.9 ± 7.5%,–
